One may read the inhibition in vivo as how much of the control response was suppressed. A lower inhibition in vivo goes with little suppression.

2 compounds from ChEMBL document CHEMBL1121744, “Synthesis and antihypertensive activity of a series of 8-substituted 1-oxa-3,8-diazaspiro[4.5]decan-2-ones” (J Med Chem, 1981) can be followed below.

Experiment [1] relates to Canis familiaris. Kind of experiment: Percent inhibition of the pressor responses to 0.75 ug/kg iv norepinephrine in pentobarbital-anesthetized dogs for a dose of 3.16 mg/kg. It counts as functional. To be noted: Canis lupus familiaris. The method, boiled down: (§1)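 Pentobarbital-anesthetized dogs (35 mg/kg iv) with femoral arterial pressure recording. Epinephrine (1 μg/kg), norepinephrine (0.75 μg/kg) and phenylephrine (7.5 μg/kg) iv challenges were given about every 10 min before and after rising iv test doses, which were spaced 90 min apart. Value is % inhibition of the pressor response.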

Experiment [2] concerns Canis familiaris. Nature of the experiment: Percent inhibition of the pressor responses to 0.75 ug/kg iv norepinephrine in pentobarbital-anesthetized dogs for a dose of 0.316 mg/kg. To be noted: Canis lupus familiaris. It counts as functional. The method, boiled down: as §1
The test system of experiment [3] is Canis familiaris. Kind of experiment: Change in mean arterial pressure in anesthetized dogs for a dose of 3.16 mg/kg. It counts as functional, Canis lupus familiaris, Artery. The method, boiled down:
(§2)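 Dogs anesthetized with sodium pentobarbital (35 mg/kg iv), femoral artery cannulated for pressure, ECG-triggered heart rate, femoral vein for dosing. Rising iv doses were given 90 min apart, and each dose is the full dose, not cumulative. Value is the maximal mean arterial pressure change 10–15 min after each dose, two dogs per compound, ±3 mmHg. Saline served as control.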

Experiment [4] concerns Canis familiaris. Kind of experiment: Change in mean arterial pressure in anesthetized dogs for a dose of 0.316 mg/kg. It counts as functional, Canis lupus familiaris, Artery. The method, boiled down:
as §2

Experiment [5] deals with Canis familiaris. Kind of experiment: Change in mean arterial pressure in anesthetized dogs for a dose of 0.01 mg/kg. It counts as functional, Canis lupus familiaris, Artery. The essentials: as §2
Experiment [6] has as its system Rattus norvegicus. Nature of the experiment: The antihypertensive activity as percentage fall in systolic blood pressure in spontaneously hypertensive rats after a period of 3 hr for a dose of 25 mg/kg po. It counts as functional, Artery. The method, boiled down:
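Male Okamoto-Aoki SHR, trained, in groups of four matched for mean systolic pressure; one group per run received water vehicle. Oral dosing in water (0.1 mL per 10 g) on two consecutive mornings. After the day-2 dose, rats were restrained at 30.0 ± 1.0 °C. Systolic pressure was read by tail cuff (inflated to 300 mmHg, first pulse) at 1–4 h. % fall is versus the untreated control group, by 1-tail t test (p ≤ 0.05).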

In experiment [7] the test system is Rattus norvegicus. Nature of the experiment: The antihypertensive activity as percentage fall in systolic blood pressure in spontaneously hypertensive rats after a period of 1 hr for a dose of […]. It counts as functional, Artery. The essentials: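 Male Okamoto-Aoki SHR, trained, in groups of four matched for systolic pressure, with a concurrent vehicle control group. Oral dosing on two consecutive mornings, in water as solution or suspension at 0.1 mL/10 g. On day 2 rats were restrained at 30.0 ± 1.0 °C. Tail-cuff systolic pressure, four traces per rat, read at each hour. Per cent fall versus control; 1-tail t test, p ≤ 0.05.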

Experiment [8] relates to Canis familiaris. Kind of experiment: Percent inhibition of the pressor responses to 1 ug/kg iv Epinephrine in pentobarbital-anesthetized dogs for a dose of 10 mg/kg. It counts as functional. To be noted: Canis lupus familiaris. The method, boiled down: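 Dogs anesthetized with sodium pentobarbital 35 mg/kg iv; femoral artery cannulated for blood pressure, femoral vein for dosing. Epinephrine 1 μg/kg iv given at about 10-min intervals before and after increasing test doses. Test doses given iv at 90-min intervals. Result is per cent inhibition of the pressor response.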

For experiment [9], the system named is Rattus norvegicus. Nature of the experiment: The antihypertensive activity as percentage fall in systolic blood pressure in spontaneously hypertensive rats after a period of 4 hr for a dose of 50 mg/kg po.

In turn, `CN1CC2(CCN(CC(O)C3COc4ccccc4O3)CC2)OC1=O` (centres undefined) registered an inhibition in vivo at 3.16 mg/kg in [1] of 69%. In [2], this compound registered an inhibition in vivo at 0.316 mg/kg of 41%. The results for the MAP in [3], in [4] and in experiment [5] were -18 mmHg, 0 mmHg and 4 mmHg, respectively. Further, the “Decrease in blood pressure” value in [6] worked out at 15%.
As to `O=C1NCC2(CCN(CCc3c[nH]c4ccccc34)CC2)O1`, the “Decrease in blood pressure” value in experiment [7] was found to be 14%; in experiment [9], 11%. In addition, the inhibition in vivo at 10 mg/kg in experiment [8] was 97%.
